Assay results pooled from the literature.
Compare with care: the assays were run in different laboratories.
Target: Serine/threonine-protein kinase SBK1 (SBK1, Homo sapiens, UniProt Q52WX2)

With CN1CC(Oc2cnc(C#N)cc2-c2ccn3nc(NC(=O)C4CC4)cc3c2)C1 the inhibition was 15% (enzyme activity, inhibitor; 1 µM).
The remaining activity of O=C(Nc1cnn(-c2csc(C(=O)NC3COC3)c2)c1)Nc1ccccc1Cl is reported as 99.1% (enzyme activity, inhibitor; 5 µM).
The remaining binding of COc1ccc2c(c1)O[C@H](c1ccc(OC)c(OC)c1)C[C@@H]2NC(=O)C1(c2ccc3c(c2)OC(F)(F)O3)CC1 is reported as 90% (cell-free assay, competition with immobilised ligand; 1 µM).
Cc1sc(C(=O)NC2COC2)cc1-n1cc(NC(=O)Nc2c(F)cccc2Cl)cn1 has a remaining activity of 87.5% (enzyme activity, inhibitor; 10 µM).
The remaining binding of CN(c1ccnc(CNc2nc(Nc3ccc4c(c3)CC(=O)N4)ncc2C(F)(F)F)n1)S(C)(=O)=O is reported as 34% (cell-free assay, competition with immobilised ligand; 1 µM).
Cc1ccc(C(=O)Nc2ccc(CN3CCN(C)CC3)c(C(F)(F)F)c2)cc1C#Cc1cnc2cccnn12 has a remaining activity of 80% (enzyme activity, inhibitor; 23.5 nM).
COc1cc(Cl)c(C(=O)N[C@@H](CN[C@H]2CC[C@@H](N)CC2)Cc2ccc(C#N)cc2)cc1-c1ccc(CN[C@H](C)c2ccc(C)cc2)o1 gave a remaining activity of 98% (enzyme activity, inhibitor; 1 µM).
Nc1ncnc2occ(-c3ccc(NC(=O)Nc4cc(C(F)(F)F)ccc4F)cc3)c12 has a remaining signal of 6.7% (cell-free assay, inhibitor; 20 µM).
